Assay results from different studies.
Protocols differ between the studies behind these lines.
Effect on: parasite growth

SMILES	organism	assay	conditions	IC50
C=C1CC[C@@H]2[C@](C)(CCC[C@]2(C)C(=O)O)[C@H]1CC/C(C)=C/C(=O)O	Leishmania amazonensis		72 h, promastigote	28 µg/mL
CCCCCCCCCCCCCCCCOP(=O)([O-])OCC[N+](C)(C)C	Leishmania amazonensis	MTT	72 h, promastigote	15.1 µM
C[C@@H]1[C@H](O)[C@@H](C)/C=C/C=C/C=C/C=C/C=C/C=C/C=C/[C@H](O[C@@H]2O[C@H](C)[C@@H](O)[C@H](N)[C@@H]2O)C[C@@H]2O[C@](O)(C[C@@H](O)C[C@@H](O)[C@H](O)CC[C@@H](O)C[C@@H](O)CC(=O)O[C@H]1C)C[C@H](O)[C@H]2C(=O)O	Leishmania amazonensis		72 h, promastigote	0.06 µg/mL
COc1ccc(Sc2ccccc2)c(OC)c1OC	Leishmania braziliensis	MTT	24 h, promastigote	14.3 µM
C=C1C[C@@]23CC[C@H]4[C@@](C)(CCC[C@@]4(C)C(=O)O)[C@@H]2CC[C@@H]1C3	Leishmania amazonensis		72 h, promastigote	28 µg/mL
N=C(N)c1ccc(OCCCCCOc2ccc(C(=N)N)cc2)cc1	Leishmania amazonensis	imaging	48 h, intracellular, amastigote	3.4 µM
CC(C)(C)CC(C)(C)Nc1c(-c2ccccc2)nc2ncccn12	Leishmania amazonensis	MTT	72 h, promastigote	50.3 µM
C[C@@H]1[C@H](O)[C@@H](C)/C=C/C=C/C=C/C=C/C=C/C=C/C=C/[C@H](O[C@@H]2O[C@H](C)[C@@H](O)[C@H](N)[C@@H]2O)C[C@@H]2O[C@](O)(C[C@@H](O)C[C@@H](O)[C@H](O)CC[C@@H](O)C[C@@H](O)CC(=O)O[C@H]1C)C[C@H](O)[C@H]2C(=O)O	Leishmania braziliensis	MTT	24 h, promastigote	22 µM
CC(C)(C)CC(C)(C)Nc1c(-c2cccnc2)nc2ncccn12	Leishmania amazonensis	MTT	72 h, promastigote	> 100 µM
COc1ccc([S+]([O-])c2ccc(OC)c(OC)c2OC)cc1 (stereo not drawn)	Leishmania braziliensis	MTT	24 h, promastigote	15.2 µM
Oc1ccc(/C=C/c2cc(O)cc(O)c2)cc1	Leishmania amazonensis	MTT	72 h, promastigote	97.9 µM
CC(C)(C)CC(C)(C)Nc1c(-c2ccc(-c3ccccc3)cc2)nc2ncccn12	Leishmania amazonensis	MTT	72 h, promastigote	31.1 µM
